According to ChEMBL document CHEMBL2434966, “Novel N-4-piperazinyl-ciprofloxacin-chalcone hybrids: synthesis, physicochemical properties, anticancer and topoisomerase I and II inhibitory activity” (Eur J Med Chem, 2013):
Values after ≈ are worked out from the molar mass of the structure shown. Active and inactive are the calls of the source. The calls are words filed in the database; no cut-off is given here.

Columns and labels:
[1] = biological target: T1, DNA topoisomerase 1 (Homo sapiens) (UniProt P11387); assay: Inhibition of human recombinant topoisomerase 1-mediated relaxation of supercoiled pBR322 DNA at 100 uM after 30 mins by agarose gel electrophoresis relative to control
T1 sequence (whole entry): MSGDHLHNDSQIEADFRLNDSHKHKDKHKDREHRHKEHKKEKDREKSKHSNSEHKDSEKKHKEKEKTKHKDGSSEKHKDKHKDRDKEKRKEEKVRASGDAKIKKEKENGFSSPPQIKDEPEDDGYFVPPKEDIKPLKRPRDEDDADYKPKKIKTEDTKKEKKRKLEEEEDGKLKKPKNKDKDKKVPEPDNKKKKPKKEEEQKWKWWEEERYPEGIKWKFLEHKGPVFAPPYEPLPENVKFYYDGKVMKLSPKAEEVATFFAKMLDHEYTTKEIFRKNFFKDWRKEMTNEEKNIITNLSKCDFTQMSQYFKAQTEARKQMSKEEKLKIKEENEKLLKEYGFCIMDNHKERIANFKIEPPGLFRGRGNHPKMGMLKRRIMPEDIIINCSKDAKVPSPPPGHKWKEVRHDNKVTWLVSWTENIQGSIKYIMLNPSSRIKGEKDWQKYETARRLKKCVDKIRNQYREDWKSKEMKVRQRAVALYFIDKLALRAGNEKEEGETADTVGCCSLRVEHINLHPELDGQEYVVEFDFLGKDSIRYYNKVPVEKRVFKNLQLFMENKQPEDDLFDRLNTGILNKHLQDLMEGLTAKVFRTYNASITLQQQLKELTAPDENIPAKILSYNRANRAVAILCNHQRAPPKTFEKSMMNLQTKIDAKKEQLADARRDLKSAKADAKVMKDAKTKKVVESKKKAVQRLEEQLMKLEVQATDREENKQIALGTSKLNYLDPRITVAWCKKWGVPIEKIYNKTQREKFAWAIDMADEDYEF
Method in brief: (§1)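 Recombinant human topo I (0.4 units) with 100 ng supercoiled pBR322, 37 °C for 30 min in Tris-HCl pH 7.9, 150 mM NaCl, 0.1% BSA, 1 mM spermidine, 5% glycerol. Compounds came from 20 mM DMSO stocks, with matched DMSO in the enzyme-only control. Stopped with sarcosyl; 1% agarose/TAE gel, ethidium stain, UV densitometry. Camptothecin was the positive control.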

[2] = biological target: DNA topoisomerase 2-alpha (Homo sapiens) (UniProt P11388); assay: Inhibition of human topoisomerase 2alpha-mediated relaxation of supercoiled pBR322 DNA at 100 uM after 30 mins by agarose gel electrophoresis relative to control
Chain of DNA topoisomerase 2-alpha (Homo sapiens) (P11388 whole entry): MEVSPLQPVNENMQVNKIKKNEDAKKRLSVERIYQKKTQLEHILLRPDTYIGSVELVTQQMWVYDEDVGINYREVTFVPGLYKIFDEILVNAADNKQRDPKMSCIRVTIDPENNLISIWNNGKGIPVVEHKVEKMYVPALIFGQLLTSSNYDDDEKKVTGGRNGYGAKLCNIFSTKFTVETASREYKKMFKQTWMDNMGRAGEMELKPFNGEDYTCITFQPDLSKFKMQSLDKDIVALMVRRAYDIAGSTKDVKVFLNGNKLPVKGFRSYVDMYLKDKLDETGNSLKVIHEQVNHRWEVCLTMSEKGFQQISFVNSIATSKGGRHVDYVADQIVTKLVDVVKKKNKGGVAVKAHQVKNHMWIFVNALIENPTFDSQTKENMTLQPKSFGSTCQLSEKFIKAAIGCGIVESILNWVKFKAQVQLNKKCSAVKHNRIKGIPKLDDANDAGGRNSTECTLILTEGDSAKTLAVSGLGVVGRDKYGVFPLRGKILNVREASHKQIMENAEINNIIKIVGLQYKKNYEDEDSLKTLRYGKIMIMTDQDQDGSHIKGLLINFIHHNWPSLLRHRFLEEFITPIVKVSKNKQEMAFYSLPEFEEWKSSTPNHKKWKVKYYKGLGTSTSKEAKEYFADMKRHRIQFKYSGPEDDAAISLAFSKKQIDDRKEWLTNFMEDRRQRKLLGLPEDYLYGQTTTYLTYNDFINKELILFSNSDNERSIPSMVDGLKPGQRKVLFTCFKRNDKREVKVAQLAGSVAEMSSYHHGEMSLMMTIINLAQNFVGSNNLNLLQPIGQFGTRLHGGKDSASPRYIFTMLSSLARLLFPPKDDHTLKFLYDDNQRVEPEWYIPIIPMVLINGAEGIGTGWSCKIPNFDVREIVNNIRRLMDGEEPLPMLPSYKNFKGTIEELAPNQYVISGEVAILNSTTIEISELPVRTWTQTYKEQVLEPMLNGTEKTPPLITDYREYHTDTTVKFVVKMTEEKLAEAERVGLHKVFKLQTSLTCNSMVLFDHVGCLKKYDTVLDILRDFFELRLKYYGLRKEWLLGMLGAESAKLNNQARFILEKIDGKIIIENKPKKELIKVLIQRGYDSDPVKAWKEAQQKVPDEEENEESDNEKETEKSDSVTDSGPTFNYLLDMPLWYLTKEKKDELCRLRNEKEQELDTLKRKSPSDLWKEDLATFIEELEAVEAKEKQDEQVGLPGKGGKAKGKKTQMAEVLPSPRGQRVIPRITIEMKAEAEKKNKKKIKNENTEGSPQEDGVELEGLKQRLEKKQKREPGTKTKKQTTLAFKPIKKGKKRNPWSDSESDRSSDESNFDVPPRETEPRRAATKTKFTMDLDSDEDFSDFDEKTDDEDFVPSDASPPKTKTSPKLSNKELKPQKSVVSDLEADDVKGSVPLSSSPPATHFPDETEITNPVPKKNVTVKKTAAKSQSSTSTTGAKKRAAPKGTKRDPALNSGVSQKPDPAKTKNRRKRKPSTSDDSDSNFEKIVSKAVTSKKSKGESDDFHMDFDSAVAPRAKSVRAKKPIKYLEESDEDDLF
Method in brief: (§2)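 Human topo IIα (1 unit) with 200 ng supercoiled pBR322 in Tris-HCl pH 7.9, 50 mM NaCl, 5 mM MgCl2, 1 mM EDTA, 1 mM ATP, BSA, 30 min at 30 °C. DMSO was matched in the enzyme-only control. Stopped with EDTA; 1% agarose/TAE gel, ethidium stain, supercoiled band quantified by UV imaging. Etoposide was the positive control.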

[3] = Octanol-phosphate buffer partition coefficient, log P of the compound after 5 hrs by shake-flask method; type: physicochemical
Method in brief: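 Shake-flask method: 100 µL of 0.2 mg/mL stock diluted into 1.9 mL phosphate buffer pH 7.4 plus 2 mL mutually saturated n-octanol, protected from light. Vortexed 3 min, shaken 5 h at 25 °C. Both phases assayed by UV at 272 nm; log P = log([octanol]/[aqueous]), run in triplicate.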

[4] = Aqueous solubility of the compound at pH 7.8 by UV spectroscopic analysis; type: physicochemical; conditions: aqueous solution
Method in brief: (§3)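 Excess solid (10 mg) shaken in buffer at pH 6.9 or 7.8, 37 °C. The filtrate was diluted into the linear calibration range and dissolved drug measured by UV absorbance at λmax 272 nm. Values are the average of at least three agreeing independent measurements.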

[5] = Aqueous solubility of the compound at pH 6.9 by UV spectroscopic analysis; type: physicochemical; conditions: aqueous solution; method in brief: as §3
[6] = biological target: T1, DNA topoisomerase 1 (Homo sapiens); assay: Inhibition of human recombinant topoisomerase 1-mediated relaxation of supercoiled pBR322 DNA at 20 uM after 30 mins by agarose gel electrophoresis relative to control; method in brief: as §1
[7] = biological target: T1, DNA topoisomerase 1 (Homo sapiens); assay: Inhibition of human topoisomerase 1-mediated unwinding of pHOT1 plasmid DNA after 30 mins by agarose gel electrophoresis
Method in brief: (§4)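 pHOT1 plasmid (100 ng) was first relaxed with excess human topo I (3 units) for 30 min at 37 °C in Tris-HCl pH 7.9. Variable compound amounts were then added for a further 30 min at 37 °C. Stopped with EDTA; 1% agarose/TAE gel at 15 V for 15 h, ethidium stain, supercoiled DNA quantified. m-AMSA was the positive control.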

NCI-H522 = assay: Growth inhibition of human NCI-H522 cells at 10^-5 M after 48 hrs by sulforhodamine B assay; type: functional, cell-based
Method in brief: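 NCI 60-cell-line primary one-dose screen. Cells were exposed to a single 10^-5 M concentration for 48 h. The end point was sulforhodamine B protein staining, read spectrophotometrically. Results are reported as percent growth of treated cells relative to untreated control cells.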

HCT-116 = assay: Growth inhibition of human HCT116 cells at 10^-5 M after 48 hrs by sulforhodamine B assay; type: functional, cell-based
Method in brief: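 NCI 60-cell-line primary screen. Single concentration of 10^-5 M, 48 h incubation. End point by sulforhodamine B protein staining read spectrophotometrically. Reported as percent growth of treated cells relative to untreated control cells.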

[8] = biological target: DNA topoisomerase 2-alpha (Homo sapiens) (UniProt P11388); assay: Inhibition of human topoisomerase 2alpha-mediated relaxation of supercoiled pBR322 DNA at 20 uM after 30 mins by agarose gel electrophoresis relative to control; method in brief: as §2
[9] = biological target: T1, DNA topoisomerase 1 (Homo sapiens); assay: Inhibition of human topoisomerase 1-mediated unwinding of pHOT1 plasmid DNA up to 1000 uM after 30 mins by agarose gel electrophoresis; method in brief: as §4

SMILES	inhibition [1]	inhibition [2]	logP at 5 h [3]	solubility [4]	solubility [5]	inhibition [6]	inhibition [7]	inhibition [8]	inhibition [9]	growth inhibition (GI) (NCI-H522)	growth inhibition (GI) (HCT-116)
COc1ccc(/C=C/C(=O)c2ccc(NC(=O)CN3CCN(c4cc5c(cc4F)c(=O)c(C(=O)O)cn5C4CC4)CC3)cc2)cc1OC	73.2%	9%	1.46	0.68 µg/mL (≈ 1.04 µM)	0.75 µg/mL (≈ 1.15 µM)	2.5%	–	–	–	–	–
COc1cc(NS(C)(=O)=O)ccc1Nc1c2ccccc2nc2ccccc12	–	–	–	–	–	–	Dose-dependent effect	–	–	–	–
O=C(CN1CCN(c2cc3c(cc2F)c(=O)c(C(=O)O)cn3C2CC2)CC1)Nc1ccc(C(=O)/C=C/c2cccc([N+](=O)[O-])c2)cc1	90.5%	82.8%	-0.0812	27.4 µg/mL (≈ 42.9 µM)	30.7 µg/mL (≈ 47.9 µM)	11.1%	–	8.8%	–	–	–
COc1ccc(/C=C/C(=O)c2ccc(NC(=O)CN3CCN(c4cc5c(cc4F)c(=O)c(C(=O)O)cn5C4CC4)CC3)cc2)cc1	67.6%	84.3%	0.684	2.42 µg/mL (≈ 3.87 µM)	2.98 µg/mL (≈ 4.77 µM)	25.3%	–	49.6%	inactive	Active	Active
O=C(CN1CCN(c2cc3c(cc2F)c(=O)c(C(=O)O)cn3C2CC2)CC1)Nc1ccc(C(=O)/C=C/c2ccc3c(c2)OCO3)cc1	91.3%	85.7%	0.562	2.24 µg/mL (≈ 3.51 µM)	2.66 µg/mL (≈ 4.17 µM)	25.9%	–	43.8%	inactive	–	–

Second part, led by results:

inhibition [1]	inhibition [2]	logP at 5 h [3]	solubility [4]	solubility [5]	inhibition [6]	inhibition [7]	inhibition [8]	inhibition [9]	SMILES	growth inhibition (GI) (NCI-H522)	growth inhibition (GI) (HCT-116)
67.5%	27.7%	0.47	2.23 µg/mL (≈ 3.54 µM)	2.77 µg/mL (≈ 4.4 µM)	0.4%	–	–	–	O=C(CN1CCN(c2cc3c(cc2F)c(=O)c(C(=O)O)cn3C2CC2)CC1)Nc1ccc(C(=O)/C=C/c2ccc(Cl)cc2)cc1	Active	Active
68.8%	52.9%	0.302	29.7 µg/mL (≈ 47.3 µM)	34.4 µg/mL (≈ 54.7 µM)	3.1%	–	24.6%	–	O=C(CN1CCN(c2cc3c(cc2F)c(=O)c(C(=O)O)cn3C2CC2)CC1)Nc1ccc(C(=O)/C=C/c2cccc(Cl)c2)cc1	–	–
70.8%	66.7%	1.29	2.12 µg/mL (≈ 3.37 µM)	2.45 µg/mL (≈ 3.89 µM)	4.2%	–	21.3%	–	O=C(CN1CCN(c2cc3c(cc2F)c(=O)c(C(=O)O)cn3C2CC2)CC1)Nc1ccc(C(=O)/C=C/c2ccccc2Cl)cc1	–	–
85.1%	78.9%	1.47	2.07 µg/mL (≈ 3.32 µM)	2.12 µg/mL (≈ 3.4 µM)	11%	–	29.4%	–	Cc1ccc(/C=C/C(=O)c2ccc(NC(=O)CN3CCN(c4cc5c(cc4F)c(=O)c(C(=O)O)cn5C4CC4)CC3)cc2)c(C)c1	–	–
